In ChEMBL document CHEMBL5696442, “Discovery of type II inhibitors of TGFβ-activated kinase 1 (TAK1) and mitogen-activated protein kinase kinase kinase kinase 2 (MAP4K2)” (J Med Chem, 2015):

Experiments:
[1] = biological target: Calcium/calmodulin-dependent protein kinase type 1 (Homo sapiens) (UniProt Q14012); experiment: Inhibition of CAMK1 alpha Lys1 labeling site in human Huh-7 cell lysate at 1 uM by KiNativ Profiling analysis relative to control; format: subcellular
[2] = biological target: Phosphatidylinositol 3-kinase catalytic subunit type 3 (Homo sapiens) (UniProt Q8NEB9); experiment: Inhibition of PIK3C3 ATP labeling site in human A-375 cells at 5 uM by KiNativ Profiling analysis relative to control; format: cell-based
[3] = biological target: Serine/threonine-protein kinase 26 (Homo sapiens) (UniProt Q9P289); experiment: Inhibition of MST4 Lys2 labeling site in human A-375 cells at 0.05 uM by KiNativ Profiling analysis relative to control; format: cell-based
[4] = biological target: T1, Mitogen-activated protein kinase kinase kinase 2 (Homo sapiens) (UniProt Q9Y2U5); experiment: Inhibition of MAP3K2 Lys1 labeling site harbouring VYLCYDVDTGRELAVKQVQFDPDSPETSKEVNALECEIQLLK in human A-375 cells at 0.05 uM by KiNativ Profiling analysis relative to control; format: cell-based
T1 sequence (whole entry): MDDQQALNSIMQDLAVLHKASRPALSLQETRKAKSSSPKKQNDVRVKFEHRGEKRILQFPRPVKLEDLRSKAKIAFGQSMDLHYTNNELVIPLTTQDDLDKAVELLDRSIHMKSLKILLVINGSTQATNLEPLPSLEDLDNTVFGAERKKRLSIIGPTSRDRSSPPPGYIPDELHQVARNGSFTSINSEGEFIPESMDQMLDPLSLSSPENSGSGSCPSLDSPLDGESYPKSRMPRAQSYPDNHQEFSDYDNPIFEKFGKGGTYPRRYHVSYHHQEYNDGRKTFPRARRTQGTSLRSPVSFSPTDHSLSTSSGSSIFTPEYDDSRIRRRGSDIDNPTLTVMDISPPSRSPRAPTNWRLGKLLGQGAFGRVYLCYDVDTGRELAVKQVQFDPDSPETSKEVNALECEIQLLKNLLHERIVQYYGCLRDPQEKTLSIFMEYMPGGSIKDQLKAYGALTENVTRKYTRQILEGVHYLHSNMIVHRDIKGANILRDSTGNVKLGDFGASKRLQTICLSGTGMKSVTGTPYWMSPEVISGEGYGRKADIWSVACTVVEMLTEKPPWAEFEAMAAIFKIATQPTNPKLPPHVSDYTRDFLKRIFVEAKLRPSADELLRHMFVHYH

[5] = biological target: T2, Ephrin type-B receptor 2 (Homo sapiens) (UniProt P29323); experiment: Inhibition of EphB2 ACT labeling site in human A-375 cells at 0.05 uM by KiNativ Profiling analysis relative to control; format: cell-based
T2 sequence (whole entry): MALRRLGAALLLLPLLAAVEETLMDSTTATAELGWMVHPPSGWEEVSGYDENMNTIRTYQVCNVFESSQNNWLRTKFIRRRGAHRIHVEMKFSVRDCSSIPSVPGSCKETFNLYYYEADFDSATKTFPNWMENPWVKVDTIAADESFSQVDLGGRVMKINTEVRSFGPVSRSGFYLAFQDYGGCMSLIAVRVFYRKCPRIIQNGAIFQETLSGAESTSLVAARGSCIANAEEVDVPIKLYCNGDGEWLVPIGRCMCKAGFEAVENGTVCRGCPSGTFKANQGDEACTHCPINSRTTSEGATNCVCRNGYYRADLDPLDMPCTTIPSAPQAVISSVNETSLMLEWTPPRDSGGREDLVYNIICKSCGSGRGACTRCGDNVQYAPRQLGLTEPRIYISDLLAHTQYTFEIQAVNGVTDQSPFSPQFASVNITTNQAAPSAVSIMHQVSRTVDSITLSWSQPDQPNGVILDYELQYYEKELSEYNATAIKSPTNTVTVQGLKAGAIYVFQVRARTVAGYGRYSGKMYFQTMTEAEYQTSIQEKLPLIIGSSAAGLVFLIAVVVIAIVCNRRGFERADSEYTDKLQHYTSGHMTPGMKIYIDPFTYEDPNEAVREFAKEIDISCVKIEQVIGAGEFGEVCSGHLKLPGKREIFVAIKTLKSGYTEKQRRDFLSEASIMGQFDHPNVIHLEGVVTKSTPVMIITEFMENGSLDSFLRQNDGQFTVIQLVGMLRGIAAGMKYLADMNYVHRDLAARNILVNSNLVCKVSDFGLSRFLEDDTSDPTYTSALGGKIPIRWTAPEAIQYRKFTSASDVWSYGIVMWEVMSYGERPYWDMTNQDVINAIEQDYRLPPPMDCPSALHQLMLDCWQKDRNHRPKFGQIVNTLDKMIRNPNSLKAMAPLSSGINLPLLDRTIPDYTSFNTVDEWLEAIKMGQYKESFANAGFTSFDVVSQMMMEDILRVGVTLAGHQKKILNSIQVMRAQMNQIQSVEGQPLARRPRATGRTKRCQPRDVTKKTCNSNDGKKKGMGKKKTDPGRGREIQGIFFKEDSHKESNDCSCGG

[6] = biological target: Serine/threonine-protein kinase WNK2 (Homo sapiens) (UniProt Q9Y3S1); experiment: Inhibition of Wnk2 ACT labeling site in human A-375 cells at 0.05 uM by KiNativ Profiling analysis relative to control; format: cell-based
[7] = biological target: Ribosomal protein S6 kinase alpha-2 (Homo sapiens) (UniProt Q15349); experiment: Inhibition of RSK3 Protein Kinase Domain in human A-375 cells at 0.05 uM by KiNativ Profiling analysis relative to control; format: cell-based
[8] = biological target: Cyclin-dependent kinase 11B (Homo sapiens) (UniProt P21127); experiment: Inhibition of PITSLRE Lys2 labeling site in human A-375 cells at 0.5 uM by KiNativ Profiling analysis relative to control; format: cell-based
[9] = biological target: Ribosomal protein S6 kinase alpha-3 (Homo sapiens) (UniProt P51812); experiment: Inhibition of RSK2 domain2 Protein Kinase Domain in human A-375 cells at 0.5 uM by KiNativ Profiling analysis relative to control; format: cell-based
In short: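 Live A375 melanoma cells treated with compound at 5 or 0.5 μM, then lysed. Lysate kinases were labeled with a lysine-reactive ATP or ADP-biotin probe. Inhibition was read as protection of labeling sites from the probe.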

Chain of Ribosomal protein S6 kinase alpha-3 (Homo sapiens) (P51812 whole entry, the tested form may be a part): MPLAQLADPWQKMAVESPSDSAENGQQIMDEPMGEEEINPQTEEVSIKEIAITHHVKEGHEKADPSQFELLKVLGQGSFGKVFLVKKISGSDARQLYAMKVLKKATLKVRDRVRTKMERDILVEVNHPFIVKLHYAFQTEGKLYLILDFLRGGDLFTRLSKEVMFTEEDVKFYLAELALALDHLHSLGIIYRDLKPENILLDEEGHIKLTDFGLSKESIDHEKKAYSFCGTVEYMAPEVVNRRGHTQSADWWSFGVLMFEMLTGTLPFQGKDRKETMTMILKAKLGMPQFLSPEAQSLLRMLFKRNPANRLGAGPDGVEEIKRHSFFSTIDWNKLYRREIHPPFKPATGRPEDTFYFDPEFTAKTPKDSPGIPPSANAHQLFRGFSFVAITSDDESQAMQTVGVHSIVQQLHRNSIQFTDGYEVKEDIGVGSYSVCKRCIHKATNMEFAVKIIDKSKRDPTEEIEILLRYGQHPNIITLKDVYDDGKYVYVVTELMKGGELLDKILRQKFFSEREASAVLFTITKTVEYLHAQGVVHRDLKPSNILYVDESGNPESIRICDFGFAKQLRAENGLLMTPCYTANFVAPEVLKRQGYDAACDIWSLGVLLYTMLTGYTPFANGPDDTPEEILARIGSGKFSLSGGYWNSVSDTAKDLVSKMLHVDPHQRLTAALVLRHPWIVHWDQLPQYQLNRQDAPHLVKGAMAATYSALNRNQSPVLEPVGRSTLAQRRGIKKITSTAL
Chain of Phosphatidylinositol 3-kinase catalytic subunit type 3 (Homo sapiens) (Q8NEB9 whole entry): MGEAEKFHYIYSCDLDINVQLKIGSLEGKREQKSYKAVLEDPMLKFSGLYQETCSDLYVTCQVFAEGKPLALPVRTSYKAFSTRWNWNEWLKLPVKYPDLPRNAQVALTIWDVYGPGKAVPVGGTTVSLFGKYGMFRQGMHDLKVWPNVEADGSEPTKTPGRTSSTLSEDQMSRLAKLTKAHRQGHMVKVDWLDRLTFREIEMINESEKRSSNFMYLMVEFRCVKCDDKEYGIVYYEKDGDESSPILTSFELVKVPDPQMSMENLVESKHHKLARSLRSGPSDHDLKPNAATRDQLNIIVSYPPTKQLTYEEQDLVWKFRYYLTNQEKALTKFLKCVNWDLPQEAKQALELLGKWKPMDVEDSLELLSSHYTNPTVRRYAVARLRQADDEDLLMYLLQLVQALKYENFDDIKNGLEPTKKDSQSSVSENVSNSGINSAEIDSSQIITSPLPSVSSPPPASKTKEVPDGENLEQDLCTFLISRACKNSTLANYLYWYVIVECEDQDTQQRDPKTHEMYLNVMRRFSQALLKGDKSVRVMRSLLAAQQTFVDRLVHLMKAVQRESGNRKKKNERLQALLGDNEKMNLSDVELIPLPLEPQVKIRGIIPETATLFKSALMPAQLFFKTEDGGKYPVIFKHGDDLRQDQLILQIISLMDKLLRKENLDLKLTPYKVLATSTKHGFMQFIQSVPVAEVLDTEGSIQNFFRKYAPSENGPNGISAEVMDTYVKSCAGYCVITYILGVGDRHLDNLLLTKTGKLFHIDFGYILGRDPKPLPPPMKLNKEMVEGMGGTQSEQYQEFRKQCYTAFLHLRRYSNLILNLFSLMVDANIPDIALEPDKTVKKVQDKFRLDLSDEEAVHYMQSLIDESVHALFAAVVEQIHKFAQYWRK
Chain of Serine/threonine-protein kinase WNK2 (Homo sapiens) (Q9Y3S1 whole entry, the tested form may be a part): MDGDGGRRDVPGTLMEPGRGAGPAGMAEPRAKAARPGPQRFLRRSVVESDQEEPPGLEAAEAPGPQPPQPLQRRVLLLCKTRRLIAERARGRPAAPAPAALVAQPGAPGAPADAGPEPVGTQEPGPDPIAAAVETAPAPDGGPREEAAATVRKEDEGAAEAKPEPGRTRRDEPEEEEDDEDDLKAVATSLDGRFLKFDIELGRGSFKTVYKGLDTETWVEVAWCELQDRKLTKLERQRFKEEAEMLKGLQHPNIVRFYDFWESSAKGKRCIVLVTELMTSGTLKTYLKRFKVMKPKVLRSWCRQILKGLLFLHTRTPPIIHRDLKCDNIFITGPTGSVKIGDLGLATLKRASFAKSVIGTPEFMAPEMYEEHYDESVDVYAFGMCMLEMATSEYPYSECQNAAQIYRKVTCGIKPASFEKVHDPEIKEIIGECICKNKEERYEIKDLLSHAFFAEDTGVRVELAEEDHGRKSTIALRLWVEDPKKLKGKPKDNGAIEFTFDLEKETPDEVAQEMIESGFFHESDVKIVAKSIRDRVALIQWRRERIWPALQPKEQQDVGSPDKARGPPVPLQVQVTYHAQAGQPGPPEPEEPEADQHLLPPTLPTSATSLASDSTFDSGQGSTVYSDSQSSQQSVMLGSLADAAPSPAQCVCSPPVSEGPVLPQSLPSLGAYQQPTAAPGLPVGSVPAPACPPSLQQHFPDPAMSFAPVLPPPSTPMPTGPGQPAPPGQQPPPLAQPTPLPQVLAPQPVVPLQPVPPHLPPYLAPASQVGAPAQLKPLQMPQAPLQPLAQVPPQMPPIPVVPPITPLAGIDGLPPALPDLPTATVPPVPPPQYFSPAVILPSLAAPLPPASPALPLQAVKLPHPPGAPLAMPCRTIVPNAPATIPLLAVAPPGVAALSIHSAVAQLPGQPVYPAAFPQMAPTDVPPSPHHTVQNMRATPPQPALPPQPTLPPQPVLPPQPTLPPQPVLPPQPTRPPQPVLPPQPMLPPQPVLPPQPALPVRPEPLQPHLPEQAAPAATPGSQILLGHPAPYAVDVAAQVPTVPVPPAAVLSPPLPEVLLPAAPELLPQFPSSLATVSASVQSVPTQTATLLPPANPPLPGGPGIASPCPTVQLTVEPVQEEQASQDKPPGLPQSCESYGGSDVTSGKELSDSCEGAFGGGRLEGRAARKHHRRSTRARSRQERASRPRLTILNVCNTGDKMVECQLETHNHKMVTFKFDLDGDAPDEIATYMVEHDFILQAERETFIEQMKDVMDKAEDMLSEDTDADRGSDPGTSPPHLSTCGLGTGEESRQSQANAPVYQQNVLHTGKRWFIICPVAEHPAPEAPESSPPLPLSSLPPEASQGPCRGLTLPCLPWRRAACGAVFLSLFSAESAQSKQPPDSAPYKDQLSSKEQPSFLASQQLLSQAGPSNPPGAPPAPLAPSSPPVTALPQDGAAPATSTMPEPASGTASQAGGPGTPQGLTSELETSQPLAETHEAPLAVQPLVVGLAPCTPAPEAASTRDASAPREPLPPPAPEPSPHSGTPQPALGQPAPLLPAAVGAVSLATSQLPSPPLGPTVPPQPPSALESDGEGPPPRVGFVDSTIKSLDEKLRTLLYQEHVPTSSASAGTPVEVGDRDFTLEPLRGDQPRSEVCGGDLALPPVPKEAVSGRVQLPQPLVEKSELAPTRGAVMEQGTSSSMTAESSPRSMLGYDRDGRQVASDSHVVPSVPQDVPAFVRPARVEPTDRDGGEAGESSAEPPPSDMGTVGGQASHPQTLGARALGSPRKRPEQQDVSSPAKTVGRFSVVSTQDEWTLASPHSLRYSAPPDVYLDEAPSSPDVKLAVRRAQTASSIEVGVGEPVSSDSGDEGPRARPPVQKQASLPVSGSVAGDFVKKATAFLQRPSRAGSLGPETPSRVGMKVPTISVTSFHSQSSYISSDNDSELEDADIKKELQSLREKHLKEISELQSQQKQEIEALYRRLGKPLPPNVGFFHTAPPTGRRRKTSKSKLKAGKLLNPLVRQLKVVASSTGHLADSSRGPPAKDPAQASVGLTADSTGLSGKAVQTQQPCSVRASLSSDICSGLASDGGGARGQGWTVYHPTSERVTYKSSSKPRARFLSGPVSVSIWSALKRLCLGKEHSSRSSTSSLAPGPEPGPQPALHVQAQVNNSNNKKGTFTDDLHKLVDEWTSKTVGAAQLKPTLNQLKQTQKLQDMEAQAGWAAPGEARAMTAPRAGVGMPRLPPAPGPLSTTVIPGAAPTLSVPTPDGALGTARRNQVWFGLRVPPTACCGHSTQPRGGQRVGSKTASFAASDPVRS
Chain of Calcium/calmodulin-dependent protein kinase type 1 (Homo sapiens) (Q14012 whole entry, looked up): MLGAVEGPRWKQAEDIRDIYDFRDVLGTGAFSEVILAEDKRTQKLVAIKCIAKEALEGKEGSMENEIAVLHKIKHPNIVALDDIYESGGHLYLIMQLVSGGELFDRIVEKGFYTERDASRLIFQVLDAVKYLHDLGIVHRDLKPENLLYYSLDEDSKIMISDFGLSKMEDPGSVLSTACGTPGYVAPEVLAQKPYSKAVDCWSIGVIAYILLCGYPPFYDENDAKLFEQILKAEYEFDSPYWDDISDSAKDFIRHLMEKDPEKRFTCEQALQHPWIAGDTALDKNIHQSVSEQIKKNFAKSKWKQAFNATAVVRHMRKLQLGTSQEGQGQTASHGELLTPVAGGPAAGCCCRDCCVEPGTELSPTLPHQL
Chain of Serine/threonine-protein kinase 26 (Homo sapiens) (Q9P289 2-416 limits assumed): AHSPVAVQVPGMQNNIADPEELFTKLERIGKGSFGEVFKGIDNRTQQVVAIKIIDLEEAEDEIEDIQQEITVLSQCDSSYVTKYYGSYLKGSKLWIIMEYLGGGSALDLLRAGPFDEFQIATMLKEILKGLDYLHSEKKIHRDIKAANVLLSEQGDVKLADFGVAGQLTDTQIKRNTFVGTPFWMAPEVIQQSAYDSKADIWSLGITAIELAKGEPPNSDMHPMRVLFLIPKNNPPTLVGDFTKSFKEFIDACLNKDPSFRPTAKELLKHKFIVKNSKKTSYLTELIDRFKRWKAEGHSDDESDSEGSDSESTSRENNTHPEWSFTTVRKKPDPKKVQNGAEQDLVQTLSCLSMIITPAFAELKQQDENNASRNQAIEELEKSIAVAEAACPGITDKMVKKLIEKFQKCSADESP

SMILES	inhibition [1] [%]	inhibition [2] [%]	inhibition [3] [%]	inhibition [4] [%]	inhibition [5] [%]	inhibition [6] [%]	inhibition [7] [%]	inhibition [8] [%]	inhibition [9] [%]
CNc1cc(Oc2cc(C(=O)Nc3cc(-n4cnc(C)c4)cc(C(F)(F)F)c3)ccc2C)ncn1	5	–	–	–	–	–	–	–	–
CCN1CCN(Cc2ccc(NC(=O)c3ccc(C)c(Oc4ccnc5[nH]ccc45)c3)cc2C(F)(F)F)CC1	–	40.5	-0.7	-3.7	5	10.3	-4.7	-2.7	7.2
CCN1CCN(Cc2ccc(NC(=O)c3ccc(C)c(/C=C/c4cnc5[nH]ccc5c4OC)c3)cc2C(F)(F)F)CC1	–	35.1	9.1	1.5	36.9	10.1	1.4	-0.4	-4.1
CNc1cc(Oc2cc(C(=O)Nc3cc(N4CCN(C)CC4)cc(C(F)(F)F)c3)ccc2C)ncn1	8.8	–	–	–	–	–	–	–	–
